Active and inactive are the calls of the source. The rule behind the calls is not given here.
Key:
[1] = molecular target: T1, D-amino-acid oxidase (Sus scrofa, UniProt P00371); assay: Competitive inhibition of pig kidney DAAO in presence of D-alanine
[2] = molecular target: T2, D-amino-acid oxidase (Homo sapiens, UniProt P14920); assay: Binding affinity to human recombinant DAAO at 496 nm spectral modification by spectrophotometric analysis in presence of FAD
Summary of the method: (§1)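 Purified human recombinant DAAO holoenzyme (His-tagged construct expressed in E. coli, purified by nickel column and size exclusion) was titrated in its oxidized state with increasing inhibitor concentrations, without substrate turnover. Ligand-induced changes in the FAD visible absorption spectrum were read at the stated wavelength. Kd and SE came from nonlinear regression of absorbance-change saturation curves. Changes above 500 nm indicate a charge-transfer complex.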

[3] = molecular target: T2, D-amino-acid oxidase; assay: Binding affinity to human recombinant DAAO at 443 nm spectral modification by spectrophotometric analysis in presence of FAD; summary of the method: as §1
[4] = molecular target: T2, D-amino-acid oxidase; assay: Competitive inhibition of human recombinant DAAO by Michaelis-Menten plot analysis in presence of D-serine
[5] = molecular target: T2, D-amino-acid oxidase; assay: Competitive inhibition of human recombinant DAAO after 1 hr by coupled enzyme assay in presence of D-serine
[6] = molecular target: T2, D-amino-acid oxidase; assay: Binding affinity to human recombinant DAAO by stopped flow spectrophotometric analysis in presence of FAD
[7] = molecular target: T2, D-amino-acid oxidase; assay: Binding affinity to human recombinant DAAO at 520 nm spectral modification by spectrophotometric analysis in presence of FAD
[8] = molecular target: T2, D-amino-acid oxidase; assay: Binding affinity to human recombinant DAAO at 490 nm spectral modification by spectrophotometric analysis in presence of FAD
[9] = test system: Rattus norvegicus; assay: Inhibition of DAAO in ip dosed Sprague-Dawley rat assessed as cerebellum concentration of compound required for 50% accumulation of D-serine after 6 hrs by LC/MS/MS analysis; assay type: functional, organism-based
Summary of the method: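 Rats received different ip doses. Cerebellum D-serine and inhibitor concentrations were measured 6 h later. EC50 was the inhibitor concentration at half-maximal D-serine increase, from a sigmoidal dose–response fit.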

[10] = test system: Rattus norvegicus; assay: Metabolic stability in Sprague-Dawley rat at 3 to 10 mg/kg, po/10 mg/kg, ip by LC/MS/MS analysis; assay type: ADME, organism-based; parameters: dose 3-10 mg/kg, route intraperitoneal; conditions: in vivo
[11] = Drug uptake in C57BL/6 mouse cerebellum at 12 mg/kg, ip administered every 2 hrs by LC/MS/MS analysis; assay type: ADME, organism-based; parameters: dose 12 mg/kg, route intraperitoneal; conditions: read-out: Drug uptake
Summary of the method: (§2)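 Male C57BL/6 mice (20–30 g) were dosed ip in 50 mM phosphate buffer at 5 mL/kg, with controls given vehicle only. Regimens were 12 mg/kg once or repeated at 2, 4 and 6 h, 30 mg/kg, or 125 mg/kg. Mice were killed at set times. Cerebellar inhibitor and D-serine were measured in the same samples, D-serine by chiral LC/MS/MS. Initial rate was the slope over 0–2 h.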

[12] = Drug uptake in C57BL/6 mouse cerebellum at 12 mg/kg, ip after 2 hrs by LC/MS/MS analysis; assay type: ADME, organism-based; parameters: dose 12 mg/kg, route intraperitoneal; conditions: read-out: Drug uptake; summary of the method: as §2
[13] = molecular target: T2, D-amino-acid oxidase; assay: Inhibition of DAAO (unknown origin)
[14] = species: Mus musculus; conditions: C57BL/6, Cerebellum, 12 mg/kg
[15] = molecular target: T1, D-amino-acid oxidase; assay: Binding affinity to pig kidney DAAO using D-alanine as substrate
[16] = molecular target: T2, D-amino-acid oxidase; assay: Binding affinity to human recombinant DAAO at 492 nm spectral modification by spectrophotometric analysis in presence of FAD
Summary of the method: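 Purified human recombinant DAAO, E. coli-expressed and purified on a nickel column then size exclusion, was titrated in the oxidized (holoenzyme) state with rising inhibitor concentrations up to saturation, without substrate turnover. Ligand-induced changes in the FAD visible absorption spectrum were followed. Kd with SE came from nonlinear regression of saturation curves of absorbance change against inhibitor concentration.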

[17] = molecular target: T2, D-amino-acid oxidase
[18] = molecular target: T2, D-amino-acid oxidase; assay: Binding affinity to human recombinant DAAO at 498 nm spectral modification by spectrophotometric analysis in presence of FAD
Summary of the method: (§3)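 Oxidized holoenzyme of purified human recombinant DAAO, titrated with increasing inhibitor in the absence of substrate. Ligand-induced changes in the FAD visible absorption spectrum were read at fixed wavelengths. Kd and SE came from nonlinear regression of saturation of the absorbance change.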

[19] = molecular target: T2, D-amino-acid oxidase; assay: Binding affinity to human recombinant DAAO at 444 nm spectral modification by spectrophotometric analysis in presence of FAD; summary of the method: as §3
[20] = molecular target: T2, D-amino-acid oxidase; assay: Binding affinity to human recombinant DAAO at 395 nm spectral modification by spectrophotometric analysis in presence of FAD; summary of the method: as §3
[21] = molecular target: T2, D-amino-acid oxidase; assay: Binding affinity to human recombinant DAAO at 362 nm spectral modification by spectrophotometric analysis in presence of FAD; summary of the method: as §3
[22] = Drug uptake in C57BL/6 mouse cerebellum at 125 mg/kg, ip after 3 hrs by LC/MS/MS analysis; assay type: ADME, organism-based; parameters: dose 125 mg/kg, route intraperitoneal; conditions: read-out: Drug uptake; summary of the method: as §2
[23] = test system: Mus musculus; assay: Inhibition of DAAO in C57BL/6 mouse assessed as increase in rate of D-serine accumulation in cerebellum at 125 mg/kg, ip by LC/MS/MS analysis; assay type: functional, organism-based; parameters: dose 125 mg/kg; summary of the method: as §2
[24] = molecular target: T2, D-amino-acid oxidase; assay: Binding affinity to human recombinant DAAO at 600 nm spectral modification by spectrophotometric analysis in presence of FAD; summary of the method: as §1
[25] = molecular target: T2, D-amino-acid oxidase; assay: Binding affinity to human recombinant DAAO at 440 nm spectral modification by spectrophotometric analysis in presence of FAD; summary of the method: as §1
[26] = Drug uptake in C57BL/6 mouse cerebellum at 30 mg/kg, ip after 6 hrs by LC/MS/MS analysis; assay type: ADME, organism-based; parameters: dose 30 mg/kg, route intraperitoneal; conditions: read-out: Drug uptake; summary of the method: as §2

T2 sequence (P14920 whole entry): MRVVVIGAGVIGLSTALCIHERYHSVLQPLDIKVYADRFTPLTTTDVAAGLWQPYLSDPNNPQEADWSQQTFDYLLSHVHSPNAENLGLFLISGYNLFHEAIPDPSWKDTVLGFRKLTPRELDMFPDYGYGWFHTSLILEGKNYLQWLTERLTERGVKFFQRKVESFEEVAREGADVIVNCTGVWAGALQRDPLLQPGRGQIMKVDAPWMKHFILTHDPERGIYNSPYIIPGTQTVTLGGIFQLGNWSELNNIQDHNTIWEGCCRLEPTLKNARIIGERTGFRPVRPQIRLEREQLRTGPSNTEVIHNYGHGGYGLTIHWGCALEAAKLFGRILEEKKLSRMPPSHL
T1 sequence (P00371 whole entry): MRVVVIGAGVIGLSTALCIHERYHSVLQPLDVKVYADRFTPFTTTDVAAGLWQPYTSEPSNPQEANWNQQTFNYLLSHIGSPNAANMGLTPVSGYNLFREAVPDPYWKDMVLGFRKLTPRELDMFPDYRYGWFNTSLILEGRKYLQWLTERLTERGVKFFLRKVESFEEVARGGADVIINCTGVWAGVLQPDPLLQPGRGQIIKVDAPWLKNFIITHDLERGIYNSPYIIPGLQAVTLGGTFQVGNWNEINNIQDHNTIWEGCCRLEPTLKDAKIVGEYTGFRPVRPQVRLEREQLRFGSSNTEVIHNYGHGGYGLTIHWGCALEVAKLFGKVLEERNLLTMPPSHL

`O=C(O)c1cc2ccccc2[nH]1` [INDOLE-2-CARBOXYLIC ACID] gave a Ki [1] of 3.4 µM.
`O=c1oc2ccccc2cc1O` [3-HYDROXYCOUMARIN] gave a Kd [2] of 5.6 µM, a Kd [3] of 4 µM and a Ki [4] of 13 nM. It also gave an IC50 [5] of 34.7 nM and a Kd [6] of 6.3 µM.
`O=C(O)c1cc2sccc2[nH]1` gave a Kd [7] of 2500 nM, a Kd [8] of 130 nM and an EC50 [9] of 500 nM. For the same compound, the Stability [10] was “Unstable”, the concentration at 2 h [11] was greater than 1000 nM and the concentration at 2 h [12] was less than 1000 nM. It also gave a Ki [4] of 3.5 nM, an IC50 [5] of 5.37 nM and a Kd [6] of 7 µM. The IC50 [13] was 5.37 nM and the inhibition [14] was “Active”.
Work on `O=C(O)c1ccc[nH]1` yielded a Kd [15] of 26 µM.
Work on `O=C(O)c1ccccc1` [BENZOIC ACID] yielded a Kd [16] of 2200 nM, a Ki [4] of 2000 nM and an IC50 [5] of 2090 nM. For the same compound, the Kd [6] was 2.3 µM and the Kd [17] was 9 µM.
`Oc1noc2cc(Cl)c(Cl)cc12` showed a Kd [18] of 4.2 µM, a Kd [19] of 4.2 µM and a Kd [20] of 4 µM. For the same compound, the Kd [21] was 3.6 µM, the EC50 [9] was 1500 nM and the concentration at 3 h [22] was less than 1000 nM. For the same compound, the inhibition [23] was “Active”, the Ki [4] was 1.7 nM and the IC50 [5] was 3.09 nM. For the same compound, the Kd [6] was 1.9 µM.
`O=C(O)c1cc2occ(CCc3ccccc3)c2[nH]1` gave a Kd [24] of 3.2 µM, a Kd [25] of 4.8 µM and a Kd [16] of 3700 nM. For the same compound, the Ki [4] was 190 nM, the IC50 [5] was 219 nM and the Kd [6] was 6 µM.
Compound `O=C(O)c1cc(CCc2ccc(Cl)cc2)c[nH]1` has a concentration at 6 h [26] greater than 1000 nM.

Reference: ChEMBL document CHEMBL2375208, “Structural, kinetic, and pharmacodynamic mechanisms of D-amino acid oxidase inhibition by small molecules” (J Med Chem, 2013)
